Results from ChEMBL document CHEMBL1122229, “alpha-adrenoreceptor reagents. 1. Synthesis of some 1,4-benzodioxans as selective presynaptic alpha 2-adrenoreceptor antagonists and potential antidepressants” (J Med Chem, 1983).
Active and inactive are the calls of the source. The calls are words filed in the database; no cut-off is given here.

Columns and labels:
[1] = target: T1, Adrenergic receptor alpha-1 (Rattus norvegicus) (UniProt P15823+P23944+P43140); assay: Ratio of presynaptic antagonist potency to postsynaptic antagonist potency; assay type: functional
T1 sequence (P15823 whole entry, looked up): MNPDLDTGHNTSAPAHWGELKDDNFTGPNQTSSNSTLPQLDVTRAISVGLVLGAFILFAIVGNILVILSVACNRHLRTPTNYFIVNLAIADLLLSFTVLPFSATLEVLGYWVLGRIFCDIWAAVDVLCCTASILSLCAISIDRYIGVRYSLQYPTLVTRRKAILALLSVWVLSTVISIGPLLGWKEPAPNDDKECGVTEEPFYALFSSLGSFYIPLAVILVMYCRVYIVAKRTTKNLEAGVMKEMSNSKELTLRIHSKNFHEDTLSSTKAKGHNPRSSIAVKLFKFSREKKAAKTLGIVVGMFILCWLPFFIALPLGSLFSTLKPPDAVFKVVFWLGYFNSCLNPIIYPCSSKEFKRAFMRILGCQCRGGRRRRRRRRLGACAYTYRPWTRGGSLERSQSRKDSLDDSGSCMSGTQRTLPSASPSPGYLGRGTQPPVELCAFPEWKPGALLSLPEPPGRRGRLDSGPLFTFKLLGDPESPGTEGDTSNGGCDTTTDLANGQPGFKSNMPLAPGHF
T1 sequence (P23944 whole entry, looked up): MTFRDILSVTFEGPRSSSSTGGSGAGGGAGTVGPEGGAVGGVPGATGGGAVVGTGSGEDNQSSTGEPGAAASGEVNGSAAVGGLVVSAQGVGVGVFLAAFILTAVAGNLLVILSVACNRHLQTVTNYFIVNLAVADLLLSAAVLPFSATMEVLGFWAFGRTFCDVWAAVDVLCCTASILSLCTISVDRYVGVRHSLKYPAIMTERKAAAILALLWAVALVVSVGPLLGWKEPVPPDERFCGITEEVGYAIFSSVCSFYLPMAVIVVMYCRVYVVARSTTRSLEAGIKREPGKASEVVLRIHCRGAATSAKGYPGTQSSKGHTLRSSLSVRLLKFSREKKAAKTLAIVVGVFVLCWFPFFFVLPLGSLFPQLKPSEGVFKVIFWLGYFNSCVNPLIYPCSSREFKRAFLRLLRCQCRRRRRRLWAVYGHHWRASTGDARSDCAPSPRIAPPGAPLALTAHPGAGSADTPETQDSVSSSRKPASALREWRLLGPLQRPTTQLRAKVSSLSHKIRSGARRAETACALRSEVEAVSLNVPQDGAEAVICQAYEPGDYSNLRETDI
T1 sequence (P43140 whole entry, looked up): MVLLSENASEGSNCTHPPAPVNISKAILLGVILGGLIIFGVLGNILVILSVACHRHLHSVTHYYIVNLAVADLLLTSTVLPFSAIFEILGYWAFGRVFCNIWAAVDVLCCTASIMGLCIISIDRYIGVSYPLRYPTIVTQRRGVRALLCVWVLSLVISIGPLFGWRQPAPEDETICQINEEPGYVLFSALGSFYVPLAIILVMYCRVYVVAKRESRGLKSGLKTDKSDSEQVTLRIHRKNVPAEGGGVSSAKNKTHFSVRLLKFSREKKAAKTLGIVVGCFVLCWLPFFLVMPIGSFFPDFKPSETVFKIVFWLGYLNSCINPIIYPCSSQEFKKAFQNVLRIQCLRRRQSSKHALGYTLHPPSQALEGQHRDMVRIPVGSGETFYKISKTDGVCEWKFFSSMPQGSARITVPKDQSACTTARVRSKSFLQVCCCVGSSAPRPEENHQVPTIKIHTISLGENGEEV

[2] = target: T1, Adrenergic receptor alpha-1 (Rattus norvegicus); assay: In vitro postsynaptic antagonist potency at alpha-1 adrenergic receptor in rat anococcygeus relative to compound 5 (RX781094); assay type: functional
[3] = test system: Alpha-2 adrenergic receptor (Rattus norvegicus); assay: In vitro presynaptic agonist potency at alpha-2 adrenergic receptor in rat or mouse vas deferens relative to clonidine; Inactive
[4] = target: Adrenergic receptor alpha-2 (Homo sapiens) (UniProt P08913+P18825+P18089); assay: In vitro presynaptic antagonist potency at Alpha-2 adrenergic receptor in rat or mouse vas deferens relative to compound 5 (RX781094); assay type: functional, tissue-based
Method in brief: (§1)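 Prostatic half of vas deferens from male Sprague–Dawley rats (200–250 g; Krebs, 30 °C, 95% O2/5% CO2, 0.1 Hz, 3-ms, 40 V) or from mice (magnesium-free Krebs, 100–140 V). Tension 0.5 g; isometric twitch recording. […] The concentration giving 50% reversal of the inhibition was compared with standard 5 in the same tissue.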

[5] = target: T1, Adrenergic receptor alpha-1 (Rattus norvegicus); assay: In vitro postsynaptic agonist potency at alpha-1 adrenergic receptor in rat anococcygeus muscle relative to phenylephrine; IA means inactive.; assay type: functional, tissue-based
Method in brief: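 Rat anococcygeus muscle (male Sprague–Dawley rats, 200–250 g) suspended at 0.5 g initial tension in a 50-mL organ bath. […] Standard dose-response curves were run before and after the analogue's curve.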

[6] = In vitro antagonism at Alpha-2 adrenergic receptor in rat or mouse vas deferens relative to RX781094.; assay type: functional; method in brief: as §1
[7] = target: T1, Adrenergic receptor alpha-1 (Rattus norvegicus); assay: In vitro postsynaptic antagonist potency at alpha-1 adrenergic receptor in rat anococcygeus relative to compound 5 (RX781094); AG means compound is agonist.; assay type: functional; conditions: filed as agonist
[8] = target: T1, Adrenergic receptor alpha-1 (Rattus norvegicus); assay: In vitro postsynaptic agonist potency at alpha-1 adrenergic receptor in rat anococcygeus muscle relative to phenylephrine; assay type: functional, tissue-based
[9] = target: T2, Adenosine receptor A2b (Rattus norvegicus) (UniProt P29276); assay: In vitro presynaptic agonist potency at Alpha-2 adrenergic receptor in rat or mouse vas deferens relative to clonidine; assay type: functional, tissue-based
T2 sequence (whole entry): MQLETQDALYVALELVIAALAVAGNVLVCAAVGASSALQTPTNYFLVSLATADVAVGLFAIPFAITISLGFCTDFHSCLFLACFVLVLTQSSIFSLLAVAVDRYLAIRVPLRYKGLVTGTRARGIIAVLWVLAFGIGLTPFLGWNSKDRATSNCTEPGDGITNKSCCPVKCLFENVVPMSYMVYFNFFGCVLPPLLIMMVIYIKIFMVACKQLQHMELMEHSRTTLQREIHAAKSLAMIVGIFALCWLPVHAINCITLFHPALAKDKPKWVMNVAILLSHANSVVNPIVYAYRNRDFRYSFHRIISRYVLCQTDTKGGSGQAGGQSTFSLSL
Method in brief: (§2)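 Field-stimulated rat or mouse vas deferens under 0.5 g tension, at 0.1 Hz with 3-ms pulses, 30 °C, gassed with 95% O2/5% CO2. Contractions were recorded isometrically. Standard dose-response curves were run before and after each analogue curve. Potency was expressed relative to the standard in the same experiment.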

[10] = target: T3, Adrenergic receptor alpha-2 (Rattus norvegicus) (UniProt P22086+P19328+P22909); assay: In vitro presynaptic agonist potency at alpha-2 adrenergic receptor in rat or mouse vas deferens relative to clonidine; assay type: functional, tissue-based; method in brief: as §2
T3 sequence (P19328 whole entry, looked up): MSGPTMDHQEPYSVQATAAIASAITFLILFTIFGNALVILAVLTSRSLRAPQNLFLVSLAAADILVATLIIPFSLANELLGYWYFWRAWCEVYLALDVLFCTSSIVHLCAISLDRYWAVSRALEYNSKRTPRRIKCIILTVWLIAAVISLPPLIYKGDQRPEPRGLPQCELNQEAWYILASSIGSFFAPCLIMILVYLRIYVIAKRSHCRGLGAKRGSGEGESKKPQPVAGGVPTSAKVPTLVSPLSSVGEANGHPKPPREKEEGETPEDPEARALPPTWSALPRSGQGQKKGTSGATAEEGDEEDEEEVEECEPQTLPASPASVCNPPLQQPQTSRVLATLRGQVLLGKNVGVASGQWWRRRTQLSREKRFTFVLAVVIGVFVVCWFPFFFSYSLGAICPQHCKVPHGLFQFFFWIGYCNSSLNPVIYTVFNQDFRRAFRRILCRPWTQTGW
T3 sequence (P22086 whole entry, looked up): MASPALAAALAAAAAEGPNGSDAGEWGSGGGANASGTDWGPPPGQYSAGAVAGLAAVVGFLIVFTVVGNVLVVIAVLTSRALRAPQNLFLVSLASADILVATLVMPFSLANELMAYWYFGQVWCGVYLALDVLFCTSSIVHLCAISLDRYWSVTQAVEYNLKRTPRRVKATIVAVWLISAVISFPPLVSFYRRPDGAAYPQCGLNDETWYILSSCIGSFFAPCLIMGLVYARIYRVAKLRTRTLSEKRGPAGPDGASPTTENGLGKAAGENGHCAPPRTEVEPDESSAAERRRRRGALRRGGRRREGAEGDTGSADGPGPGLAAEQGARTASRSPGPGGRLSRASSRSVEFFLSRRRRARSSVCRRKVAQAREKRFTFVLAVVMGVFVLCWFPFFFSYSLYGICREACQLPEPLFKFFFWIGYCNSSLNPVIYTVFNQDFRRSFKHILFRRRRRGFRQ
T3 sequence (P22909 whole entry, looked up): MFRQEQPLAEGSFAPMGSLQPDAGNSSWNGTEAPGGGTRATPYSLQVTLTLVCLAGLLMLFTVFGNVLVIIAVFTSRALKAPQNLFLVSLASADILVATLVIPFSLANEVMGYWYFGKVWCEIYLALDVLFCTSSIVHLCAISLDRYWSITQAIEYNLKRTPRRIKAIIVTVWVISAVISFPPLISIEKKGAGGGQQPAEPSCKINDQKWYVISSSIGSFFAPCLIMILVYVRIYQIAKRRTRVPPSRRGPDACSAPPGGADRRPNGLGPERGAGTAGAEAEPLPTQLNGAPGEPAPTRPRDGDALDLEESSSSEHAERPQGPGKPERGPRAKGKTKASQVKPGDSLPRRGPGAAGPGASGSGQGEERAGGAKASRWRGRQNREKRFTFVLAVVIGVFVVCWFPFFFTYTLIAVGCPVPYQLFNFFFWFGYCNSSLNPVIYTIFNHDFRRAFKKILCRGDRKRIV

[11] = target: T2, Adenosine receptor A2b (Rattus norvegicus); assay: In vitro presynaptic agonist potency at Alpha-2 adrenergic receptor in rat or mouse vas deferens relative to clonidine; IA means inactive; assay type: functional, tissue-based; method in brief: as §2
[12] = target: T1, Adrenergic receptor alpha-1 (Rattus norvegicus); assay: In vitro postsynaptic antagonist potency at alpha-1 adrenergic receptor in rat anococcygeus. Taken as standard; assay type: functional
[13] = target: T3, Adrenergic receptor alpha-2 (Rattus norvegicus); assay: In vitro presynaptic agonist potency at alpha-2 adrenergic receptor in rat or mouse vas deferens relative to clonidine; IA means inactive; assay type: functional, tissue-based
Method in brief: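 Field-stimulated rat or mouse vas deferens (Krebs, 30 °C, 95% O2/5% CO2, 3-ms pulses at 0.1 Hz) with isometric twitch recording. […] Standard dose-response curves were run before and after the analogue's curve.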

[14] = test system: Alpha-2 adrenergic receptor (Rattus norvegicus); assay: In vitro presynaptic agonist potency at Alpha-2 adrenergic receptor in rat or mouse vas deferens relative to clonidine; IA means inactive

COc1cc2c(cc1OC)OC(C1=NCCN1)CO2 (stereo not given)
Selectivity [1]: 0.3 | Antagonist potency [2]: 0.05 | Agonist potency [3]: inactive | Antagonist potency [4]: 0.015 | Agonist potency [5]: inactive

Cc1cccc2c1OCC(C1=NCCN1)O2 (stereo not given)
Antagonist potency [6]: 0.13 | Antagonist potency [7]: Agonist | Agonist potency [8]: 1 | Agonist potency [9]: 0.1

CC(C)c1cccc2c1OCC(C1=NCCN1)O2 (stereo not given)
Agonist potency [10]: 0.1 | Antagonist potency [2]: 1 | Agonist potency [8]: 0.5 | Antagonist potency [11]: inactive

c1ccc2c(c1)OCC(C1=NCCN1)O2 (stereo not given)
Antagonist potency [12]: 1 | Agonist potency [13]: inactive | Agonist potency [5]: inactive

N/C(=N\CC(=O)O)C1COc2ccccc2O1 (stereo not given)
Agonist potency [14]: inactive | Antagonist potency [6]: <0.0003 | Antagonist potency [2]: < 0.023 | Agonist potency [5]: inactive
